In ChEMBL document CHEMBL1151311, “A novel antiprotozoal aminosteroid from Saracha punctata” (J Nat Prod, 1998):

Assays:
Leishmania chagasi [1] = experiment: Antileishmanial activity against Leishmania donovani chagasi PP75 at 10 ug/ml; format: functional
Trypanosoma cruzi [2] = experiment: Trypanocidal activity against Trypanosoma cruzi Tulahuen epimastigotes at 10 ug/ml after 48 hrs relative to control; format: functional; conditions: Tuluhuen
Outline: (§1)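 T. cruzi epimastigotes in LIT medium with 10% FCS at 28 °C (inoculum 10^6 cells/mL) were exposed to compound (final DMSO <0.5%) for 48 h. Parasites were counted in a hemocytometer and compared with extract-free controls, in triplicate.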

Leishmania braziliensis [3] = experiment: Antileishmanial activity against Leishmania braziliensis MHOM/BR/75/M2903 promastigotes at 10 ug/ml after 72 hrs relative to control; format: functional; conditions: MHOM/BR/75/M2903, 72 h
Outline: (§2)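 Promastigotes, 50 000 per well, were exposed to compound in liquid medium (final DMSO <0.1%) at 27 °C for 72 h. Growth was judged by inverted-phase microscopy of a culture drop against extract-free controls. Assays were run in triplicate.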

Leishmania amazonensis [4] = experiment: Antileishmanial activity against Leishmania amazonensis MHOM/GF/84/CAY H-142 promastigotes at 10 ug/ml after 72 hrs relative to control
Plasmodium berghei [5] = experiment: Antiplasmodial activity as reduced parasitaemia in Plasmodium berghei NK65 infected mice (Mus musculus) at 16 mg/kg/day for 4 days; format: functional; parameters: scale not given: the % may be the effect or the level left
Outline: (§3)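 Four-day suppressive test adapted from Peters: mice were inoculated with P. berghei NK 65 on day 1 and treated daily for four consecutive days. A blood smear was taken on day 5, and parasitemia was compared with infected untreated controls.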

Plasmodium falciparum [6] = experiment: Antimalarial activity against chloroquine-sensitive Plasmodium falciparum 2087 after 24 hrs; format: functional, organism-based
Outline: (§4)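 P. falciparum strains 2087 and INDO kept in human erythrocytes. Samples were dissolved with DMSO (≤0.1% in dilutions) in RPMI 1640 and tested in triplicate with O+ red cells at 5% hematocrit and 1% parasitemia. Plates were incubated 24 h at 37 °C by candle-jar, then 48 h more with daily medium change. Parasitemia was counted by day-3 smear; IC50 came from linear regression of % inhibition versus control.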

[7] = Cytotoxicity against BALB/c mouse peritoneal macrophages assessed as survival at 10 ug/ml; format: cell-based, Macrophage; conditions: read-out: Activity
Mus musculus [8] = experiment: Toxicity in Plasmodium berghei NK65 infected mice (Mus musculus) at 8 mg/kg administered daily for 4 days; format: organism-based; parameters: dose 8 mg/kg; conditions: in vivo, 96 h
Outline: (§5)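 Mice infected with P. berghei NK 65 on day 1 were dosed daily for four consecutive days in the four-day suppressive test. Lethality was recorded on day 4.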

Trypanosoma cruzi [9] = experiment: Trypanocidal activity against Trypanosoma cruzi Tulahuen epimastigotes at 20 ug/ml after 48 hrs relative to control; format: functional; conditions: Tuluhuen; outline: as §1
[10] = Selectivity index, ratio of IC50 for KB cells to IC50 for chloroquine -sensitive Plasmodium falciparum 2087; format: toxicity, cell-based; conditions: human, read-out: Ratio IC50
Trypanosoma cruzi [11] = experiment: Trypanocidal activity against Trypanosoma cruzi Tulahuen epimastigotes at 2.5 ug/ml after 48 hrs relative to control; format: functional; conditions: Tuluhuen; outline: as §1
Leishmania chagasi [12] = experiment: Antileishmanial activity against Leishmania donovani chagasi PP75 at 20 ug/ml; format: functional
Leishmania braziliensis [13] = experiment: Antileishmanial activity against Leishmania braziliensis MHOM/BR/75/M2903 promastigotes at 20 ug/ml after 72 hrs relative to control; format: functional; conditions: MHOM/BR/75/M2903, 72 h; outline: as §2
Plasmodium berghei [14] = experiment: Antiplasmodial activity as reduced parasitaemia in Plasmodium berghei NK65 infected mice (Mus musculus) at 32 mg/kg/day for 4 days; format: functional; parameters: scale not given: the % may be the effect or the level left; outline: as §3
Mus musculus [15] = experiment: Toxicity in Plasmodium berghei NK65 infected mice (Mus musculus) at 16 mg/kg administered daily for 4 days; format: organism-based; parameters: dose 16 mg/kg; conditions: in vivo, 96 h; outline: as §5
Leishmania amazonensis [16] = experiment: Antileishmanial activity against Leishmania amazonensis MHOM/GF/84/CAY H-142 promastigotes at 5 ug/ml after 72 hrs relative to control
Plasmodium falciparum [17] = experiment: Antimalarial activity against chloroquine-resistant Plasmodium falciparum Indo after 24 hrs; format: functional, organism-based; outline: as §4
Leishmania amazonensis [18] = experiment: Antileishmanial activity against Leishmania amazonensis MHOM/GF/84/CAY H-142 promastigotes at 2.5 ug/ml after 72 hrs relative to control
[19] = Cytotoxicity against BALB/c mouse peritoneal macrophages assessed as survival at 20 ug/ml; format: cell-based, Macrophage; conditions: read-out: Activity
Trypanosoma cruzi [20] = experiment: Trypanocidal activity against Trypanosoma cruzi Tulahuen epimastigotes at 5 ug/ml after 48 hrs relative to control; format: functional; conditions: Tuluhuen; outline: as §1
[21] = Cytotoxicity against BALB/c mouse peritoneal macrophages assessed as survival at 5 ug/ml; format: cell-based, Macrophage; conditions: read-out: Activity
Leishmania chagasi [22] = experiment: Antileishmanial activity against Leishmania donovani chagasi PP75 at 2.5 ug/ml; format: functional
Plasmodium berghei [23] = experiment: Antiplasmodial activity as reduced parasitaemia in Plasmodium berghei NK65 infected mice (Mus musculus) at 8 mg/kg/day for 4 days; format: functional; parameters: scale not given: the % may be the effect or the level left; outline: as §3
[24] = Selectivity index, ratio of IC50 for KB cells to IC50 for chloroquine-resistant Plasmodium falciparum INDO; format: toxicity, cell-based; conditions: human, read-out: Ratio IC50
Leishmania braziliensis [25] = experiment: Antileishmanial activity against Leishmania braziliensis MHOM/BR/75/M2903 promastigotes at 2.5 ug/ml after 72 hrs relative to control; format: functional; conditions: MHOM/BR/75/M2903, 72 h; outline: as §2
Leishmania chagasi [26] = experiment: Antileishmanial activity against Leishmania donovani chagasi PP75 at 5 ug/ml; format: functional
Leishmania amazonensis [27] = experiment: Antileishmanial activity against Leishmania amazonensis MHOM/GF/84/CAY H-142 promastigotes at 20 ug/ml after 72 hrs relative to control
KB = experiment: Cytotoxicity against human KB cells; format: cell-based
Leishmania braziliensis [28] = experiment: Antileishmanial activity against Leishmania braziliensis MHOM/BR/75/M2903 promastigotes at 5 ug/ml after 72 hrs relative to control; format: functional; conditions: MHOM/BR/75/M2903, 72 h; outline: as §2

`N=C(N)c1ccc(OCCCCCOc2ccc(C(=N)N)cc2)cc1` [PENTAMIDINE] gave an inhibition at 10 µg/mL (Leishmania chagasi [1]) of 100%, an inhibition at 10 µg/mL (Trypanosoma cruzi [2]) of 100% and an inhibition at 10 µg/mL (Leishmania braziliensis [3]) of 100%. It also gave an inhibition at 10 µg/mL (Leishmania amazonensis [4]) of 100%.

`C[C@H]1CC[C@H]([C@@H](C)[C@H]2CC[C@H]3[C@@H]4CC=C5C[C@@H](N)CC[C@]5(C)[C@H]4CC[C@]23C)NC1` gave an Activity (Plasmodium berghei [5]) of 27%, an IC50 (Plasmodium falciparum [6]) of 25 nM and a viability at 10 ug/ml [7] of 0%. It also gave an inhibition at 10 µg/mL (Leishmania chagasi [1]) of 100%, an inhibition at 10 µg/mL (Trypanosoma cruzi [2]) of 50% and an inhibition at 10 µg/mL (Leishmania braziliensis [3]) of 100%. For the same compound, the Activity (Mus musculus [8]) was “Non-toxic”, the inhibition at 20 µg/mL (Trypanosoma cruzi [9]) was 100% and the selectivity ratio [10] was 2000. It also gave an inhibition at 2.5 µg/mL (Trypanosoma cruzi [11]) of 0%, an inhibition at 20 µg/mL (Leishmania chagasi [12]) of 100% and an inhibition at 20 µg/mL (Leishmania braziliensis [13]) of 100%. The Activity (Plasmodium berghei [14]) was 69%, the Activity (Mus musculus [15]) was “Non-toxic” and the inhibition at 5 µg/mL (Leishmania amazonensis [16]) was 50%. It also gave an IC50 (Plasmodium falciparum [17]) of 176 nM, an inhibition at 2.5 µg/mL (Leishmania amazonensis [18]) of 0% and a viability at 20 ug/ml [19] of 0%. For the same compound, the inhibition at 5 µg/mL (Trypanosoma cruzi [20]) was 0%, the viability at 5 ug/ml [21] was 0% and the inhibition at 2.5 µg/mL (Leishmania chagasi [22]) was 0%. It also gave an Activity (Plasmodium berghei [23]) of 16%, a selectivity ratio [24] of 286 and an inhibition at 2.5 µg/mL (Leishmania braziliensis [25]) of 0%. The inhibition at 5 µg/mL (Leishmania chagasi [26]) was 50%, the inhibition at 20 µg/mL (Leishmania amazonensis [27]) was 100% and the inhibition at 10 µg/mL (Leishmania amazonensis [4]) was 100%. The IC50 (KB) was 50000 nM and the inhibition at 5 µg/mL (Leishmania braziliensis [28]) was 50%.
